Source: ChEMBL document CHEMBL1828575, “Design, synthesis and antiproliferative activities of biarylolefins based on polyhydroxylated and carbohydrate scaffolds” (Eur J Med Chem, 2011)

How the values were obtained:
PC-3 [1] = assay: Cytotoxicity against human PC3 cells at 10^-6 M after 72 hrs by MTS assay; format: functional; settings: PC-3, 72 h, read-out: GI
Outline: (§1)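 Preliminary screen at 10^-5 and 10^-6 M. Cells were grown in RPMI with 10% fetal calf serum plus penicillin, streptomycin and fungizone under 5% CO₂, plated in 96-well plates, and dosed 24 h later from DMSO stocks (1% DMSO final, same in controls). After 72 h, MTS was added for 3 h at 37 °C and absorbance read at 490 nm. Inhibition was calculated as (1 − OD treated/OD control) × 100, in triplicate.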

SF-268 [2] = assay: Cytotoxicity against human SF268 cells at 10^-6 M after 72 hrs by MTS assay; format: functional; settings: SF-268, 72 h, read-out: GI; outline: as §1
SK-OV-3 [3] = assay: Cytotoxicity against human SKOV3 cells at 10^-6 M after 72 hrs by MTS assay; format: functional; settings: SK-OV-3, 72 h, read-out: GI; outline: as §1
OVCAR-8 [4] = assay: Cytotoxicity against human OVCAR8 cells at 10^-6 M after 72 hrs by MTS assay; format: functional; settings: OVCAR-8, 72 h, read-out: GI; outline: as §1
MIA PaCa-2 [5] = assay: Cytotoxicity against human MIAPaCa2 cells at 10^-6 M after 72 hrs by MTS assay; format: functional; settings: MIA PaCa-2, 72 h, read-out: GI
HL-60 [6] = assay: Cytotoxicity against human HL60 cells at 10^-6 M after 72 hrs by MTS assay; format: functional; settings: HL-60, 72 h, read-out: GI
Outline: (§2)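 Cells grown in RPMI with 10% fetal calf serum, penicillin, streptomycin and fungizone under 5% CO₂. Plated in 96-well plates and dosed 24 h later with compound in DMSO (1% final DMSO; controls got DMSO alone). After 72 h, MTS was added for 3 h at 37 °C and A490 read. Inhibition = (1 − OD treated/OD control) × 100, in triplicate.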

[7] = Cytotoxicity against human HL60R cells at 10^-6 M after 72 hrs by MTS assay; format: functional; settings: read-out: GI; outline: as §2
K562 [8] = assay: Cytotoxicity against human K562 cells at 10^-6 M after 72 hrs by MTS assay; format: functional; settings: K562, 72 h, read-out: GI; outline: as §2
[9] = Cytotoxicity against human Hs 578T cells assessed as cellular growth at 10 uM after 48 hrs by SRB assay; format: functional
SW-620 = assay: Cytotoxicity against human SW620 cells assessed as cellular growth at 10 uM after 48 hrs by SRB assay; format: functional
HCT-116 [10] = assay: Cytotoxicity against human HCT116 cells at 10^-5 M after 72 hrs by MTS assay; format: functional; settings: HCT-116, 72 h, read-out: GI; outline: as §2
HT-29 [11] = assay: Cytotoxicity against human HT-29 cells at 10^-5 M after 72 hrs by MTS assay; format: functional; settings: HT-29, 72 h, read-out: GI; outline: as §2
HCT-15 [12] = assay: Cytotoxicity against human HCT15 cells at 10^-5 M after 72 hrs by MTS assay; format: functional; settings: HCT-15, 72 h, read-out: GI; outline: as §2
MCF7 [13] = assay: Cytotoxicity against human MCF7 cells at 10^-5 M after 72 hrs by MTS assay; format: functional; settings: MCF7, 72 h, read-out: GI
[14] = Cytotoxicity against human MDA231 cells at 10^-5 M after 72 hrs by MTS assay; format: functional; settings: MDA-MB-231, 72 h, read-out: GI; outline: as §1
A549 [15] = assay: Cytotoxicity against human A549 cells at 10^-5 M after 72 hrs by MTS assay; format: functional; settings: A549, 72 h, read-out: GI; outline: as §2
PC-3 [16] = assay: Cytotoxicity against human PC3 cells at 10^-5 M after 72 hrs by MTS assay; format: functional; settings: PC-3, 72 h, read-out: GI; outline: as §1
SF-268 [17] = assay: Cytotoxicity against human SF268 cells at 10^-5 M after 72 hrs by MTS assay; format: functional; settings: SF-268, 72 h, read-out: GI; outline: as §1
SK-OV-3 [18] = assay: Cytotoxicity against human SKOV3 cells at 10^-5 M after 72 hrs by MTS assay; format: functional; settings: SK-OV-3, 72 h, read-out: GI; outline: as §1
OVCAR-8 [19] = assay: Cytotoxicity against human OVCAR8 cells at 10^-5 M after 72 hrs by MTS assay; format: functional; settings: OVCAR-8, 72 h, read-out: GI; outline: as §1
MIA PaCa-2 [20] = assay: Cytotoxicity against human MIAPaCa2 cells at 10^-5 M after 72 hrs by MTS assay; format: functional; settings: MIA PaCa-2, 72 h, read-out: GI
HL-60 [21] = assay: Cytotoxicity against human HL60 cells at 10^-5 M after 72 hrs by MTS assay; format: functional; settings: HL-60, 72 h, read-out: GI; outline: as §2
[22] = Cytotoxicity against human HL60R cells at 10^-5 M after 72 hrs by MTS assay; format: functional, HL-60; settings: read-out: GI; outline: as §2
K562 [23] = assay: Cytotoxicity against human K562 cells at 10^-5 M after 72 hrs by MTS assay; format: functional; settings: K562, 72 h, read-out: GI; outline: as §2
HCC 2998 = assay: Cytotoxicity against human HCC2998 cells assessed as cellular growth at 10 uM after 48 hrs by SRB assay; format: functional
Outline: (§3)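 NCI60 single-dose screen of cells in RPMI 1640 with 5% FBS and 2 mM L-glutamine, preincubated 24 h at 37 °C, 5% CO₂. Cells were then exposed 48 h to compound added from DMSO stock. TCA-fixed, stained with 0.4% SRB in 1% acetic acid, dye solubilised in 10 mM Tris base and read at 515 nm. Growth is given as percent of untreated control.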

SK-MEL-28 = assay: Cytotoxicity against human SK-MEL-28 cells assessed as cellular growth at 10 uM after 48 hrs by SRB assay; format: functional
A498 = assay: Cytotoxicity against human A498 cells assessed as cellular growth at 10 uM after 48 hrs by SRB assay; format: functional; outline: as §3
RXF 393 = assay: Cytotoxicity against human RXF393 cells assessed as cellular growth at 10 uM after 48 hrs by SRB assay; format: functional
M14 = assay: Antitumor activity against human M14 cells after 48 hrs by SRB assay; format: functional; settings: M14, 48 h
Outline: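 NCI60 panel in RPMI 1640 with 5% FBS and 2 mM L-glutamine. Cells were plated at 5000–40,000/well by doubling time, held 24 h, then time-zero plates were TCA-fixed. Five concentrations (10-fold or half-log dilutions of DMSO stocks) were applied for 48 h at 37 °C, 5% CO2. Cells were fixed with cold TCA (10% final adherent, 16% suspension) and stained with 0.4% SRB. Bound dye was dissolved in 10 mM Tris and read at 515 nm. GI50, TGI and LC50 were calculated per line.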

HCT-116 [24] = assay: Cytotoxicity against human HCT116 cells at 10^-6 M after 72 hrs by MTS assay; format: functional; settings: HCT-116, 72 h, read-out: GI; outline: as §2
HT-29 [25] = assay: Cytotoxicity against human HT-29 cells at 10^-6 M after 72 hrs by MTS assay; format: functional; settings: HT-29, 72 h, read-out: GI; outline: as §2
HCT-15 [26] = assay: Cytotoxicity against human HCT15 cells at 10^-6 M after 72 hrs by MTS assay; format: functional; settings: HCT-15, 72 h, read-out: GI; outline: as §2
MCF7 [27] = assay: Cytotoxicity against human MCF7 cells at 10^-6 M after 72 hrs by MTS assay; format: functional; settings: MCF7, 72 h, read-out: GI
[28] = Cytotoxicity against human MDA231 cells at 10^-6 M after 72 hrs by MTS assay; format: functional; settings: MDA-MB-231, 72 h, read-out: GI; outline: as §1
A549 [29] = assay: Cytotoxicity against human A549 cells at 10^-6 M after 72 hrs by MTS assay; format: functional; settings: A549, 72 h, read-out: GI; outline: as §2

Structure (SMILES): COc1ccc(/C(=C2/O[C@@H]([C@H]3COC(C)(C)O3)[C@H]3OC(C)(C)O[C@@H]23)c2cc(OC)c(OC)c(OC)c2)cc1O
- inhibition of growth at 1 µM (PC-3 [1]): 0%
- inhibition of growth at 1 µM (SF-268 [2]): 7%
- inhibition of growth at 1 µM (SK-OV-3 [3]): 0%
- inhibition of growth at 1 µM (OVCAR-8 [4]): 0%
- inhibition of growth at 1 µM (MIA PaCa-2 [5]): 0%
- inhibition of growth at 1 µM (HL-60 [6]): 2%
- inhibition of growth at 1 µM [7]: 8%
- inhibition of growth at 1 µM (K562 [8]): 2%
- Activity [9]: 22.15%
- Activity (SW-620): 15.44%
- inhibition of growth at 10 µM (HCT-116 [10]): 39%
- inhibition of growth at 10 µM (HT-29 [11]): 3%
- inhibition of growth at 10 µM (HCT-15 [12]): 66%
- inhibition of growth at 10 µM (MCF7 [13]): 20%
- inhibition of growth at 10 µM [14]: 79%
- inhibition of growth at 10 µM (A549 [15]): 35%
- inhibition of growth at 10 µM (PC-3 [16]): 71%
- inhibition of growth at 10 µM (SF-268 [17]): 68%
- inhibition of growth at 10 µM (SK-OV-3 [18]): 48%
- inhibition of growth at 10 µM (OVCAR-8 [19]): 17%
- inhibition of growth at 10 µM (MIA PaCa-2 [20]): 30%
- inhibition of growth at 10 µM (HL-60 [21]): 69%
- inhibition of growth at 10 µM [22]: 63%
- inhibition of growth at 10 µM (K562 [23]): 82%
- Activity (HCC 2998): 102.13%
- Activity (SK-MEL-28): 59.6%
- Activity (A498): 63.35%
- Activity (RXF 393): 81.92%
- GI50 (M14; read-out: GI50): 2.4 µM
- CC50 (M14; read-out: LC50 (the source's name)): > 100 µM
- TGI (M14; read-out: TGI): 5.9 µM
- GI50 (M14; read-out: pGI50 (converted)): 2.4 µM
- CC50 (M14; read-out: pLC50 (the source's name) (converted)): > 100 µM
- TGI (M14; read-out: pTGI (converted)): 5.89 µM
- inhibition of growth at 1 µM (HCT-116 [24]): 0%
- inhibition of growth at 1 µM (HT-29 [25]): 2%
- inhibition of growth at 1 µM (HCT-15 [26]): 3%
- inhibition of growth at 1 µM (MCF7 [27]): 0%
- inhibition of growth at 1 µM [28]: 0%
- inhibition of growth at 1 µM (A549 [29]): 1%
